Results from ChEMBL document CHEMBL1154285, “Meroterpenes from Dichrostachys cinerea inhibit protein farnesyl transferase activity” (J Nat Prod, 2009).

Tests used:
[1] = Inhibition of rat farnesyl transferase after 30 mins
Method in brief: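 Rat PFTase at 10 nM, added last to start the reaction, in 50 mM Tris/HCl pH 7.5 with 5 mM MgCl2, 5 mM DTT, 0.1 mM ZnCl2 and 0.2% octyl-β-D-glucopyranoside. Substrates were 10 µM GCVLS-dansyl and 10 µM farnesyl pyrophosphate. Compounds from 0.3 nM to 100 µM, 1% DMSO final, in triplicate. Incubation 30 min at 37 °C; fluorescence read at ex 340/em 505 nm. IC50 from sigmoidal dose-response fit.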

[2] = Cytotoxicity against human WM266.4 cells after 72 hrs by ATP lite assay; type: functional, WM 266-4
Method in brief: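 Metastatic melanoma WM 266-4 cells (ATCC), 5000 per well, in RPMI with 10% FBS, 50 µg/mL streptomycin and 50 U/mL penicillin. Compounds were present for 72 h at 1% DMSO final, in triplicate. Viability was read by ATPLite luminescence. IC50 from sigmoidal dose-response fit.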

IC50 [1] [µM] | Structure (SMILES) | Activity [2] [µM]
40 | C=C1[C@@H](O)C[C@H]2C(C)(C)C[C@H](O)C[C@]2(C)[C@H]1C[C@@H]1C(C)=CC[C@H]2C(=O)C(OC)=CC(=O)[C@@]12c1cc(=O)c2c(O)cc(O)cc2o1 [DICHROSTACHINE B] | >10
7 | C=C1[C@@H](O)C[C@H]2C(C)(C)CCC[C@]2(C)[C@H]1C[C@@H]1C(C)=CC[C@H]2C(O)C(=O)C=C[C@@]12c1cc(=O)c2c(O)cc(O)cc2o1 (stereo not given in full) [DICHROSTACHINE P] | >10
25 | C=C1[C@@H](O)C[C@H]2C(C)(C)CCC[C@]2(C)[C@H]1C[C@@H]1C(C)=CC[C@H]2C(O)C(OC)=CC(=O)[C@@]12c1cc(=O)c2c(O)cc(O)cc2o1 (stereo not given in full) [DICHROSTACHINE O] | >10
40 | C=C1[C@@H](O)C[C@@H]2[C@](C)(CCC[C@@]2(C)C(=O)O)[C@H]1C[C@@H]1C(C)=CC[C@H]2C(=O)C(OC)=CC(=O)[C@@]12c1cc(=O)c2c(O)cc(O)cc2o1 [DICHROSTACHINE E] | >10
17 | COC1=CC(=O)[C@@]2(c3cc(=O)c4c(O)cc(O)cc4o3)[C@H](C[C@]3(O)[C@@]4(C)C[C@@H](O)CC(C)(C)[C@@H]4CC[C@@]3(C)O)C(C)=CC[C@H]2C1=O | >10
1.8 | C=C1[C@@H](O)C[C@@H]2[C@](C)(CCC[C@@]2(C)C=O)[C@H]1C[C@@H]1C(C)=CC[C@H]2C(=O)C(OC)=CC(=O)[C@@]12c1cc(=O)c2c(O)cc(O)cc2o1 [DICHROSTACHINE H] | >10
86 | C=C1[C@@H](O)C[C@H]2C(C)(C)C[C@H](O)C[C@]2(C)[C@@]1(O)C[C@@H]1C(C)=CC[C@H]2C(=O)C(OC)=CC(=O)[C@@]12c1cc(=O)c2c(O)cc(O)cc2o1 [DICHROSTACHINE D] | >10
 | C=C1C(=O)C[C@H]2C(C)(C)C[C@H](O)C[C@]2(C)[C@@]1(O)C[C@@H]1C(C)=CC[C@H]2C(=O)C(OC)=CC(=O)[C@@]12c1cc(=O)c2c(O)cc(OC)cc2o1 [DICHROSTACHINE N] | 2.8
5.7 | C=C1[C@@H](O)C[C@H]2C(C)(C)CCC[C@]2(C)[C@H]1C[C@@H]1C(C)=CC[C@H]2C(=O)C(OC)=CC(=O)[C@@]12c1cc(=O)c2c(O)cc(O)cc2o1 [DICHROSTACHINE C] | >10
10 | C=C1[C@@H](O)C[C@H]2[C@](C)(CO)CCC[C@]2(C)[C@H]1C[C@@H]1C(C)=CC[C@H]2C(=O)C(OC)=CC(=O)[C@@]12c1cc(=O)c2c(O)cc(O)cc2o1 [DICHROSTACHINE A] | >10
3.2 | C=C1C(=O)C[C@H]2C(C)(C)CCC[C@]2(C)[C@H]1C[C@@H]1C(C)=CC[C@H]2C(=O)C(OC)=CC(=O)[C@@]12c1cc(=O)c2c(O)cc(O)cc2o1 [DICHROSTACHINE L] | >10
3 | C=C1C(=O)C[C@H]2C(C)(C)CCC[C@]2(C)[C@H]1C[C@@H]1C(C)=CC[C@H]2C(=O)C(OC)=CC(=O)[C@@]12c1cc(=O)c2c(O)cc(OC)cc2o1 [DICHROSTACHINE M] | 3.1

Structure (SMILES) | IC50 [1] [µM] | Activity [2] [µM]
NC(=O)N1CCC(CC(=O)N2CCC([C@H]3c4ncc(Br)cc4CCc4cc(Cl)cc(Br)c43)CC2)CC1 [LONAFARNIB] | 0.1 | >10
